# Source: PubChem BioAssay
# Hits are enriched below; roughly 2.2% of the tested compounds scored in any of these assays.
# DDE Tn7 FP inh: inhibitors of Tn7 peptide binding to human fibrin DD(E); inhibition, % at 8.3 µM; P02675; 370,000 tested, 0.13% active; FP displacement of FITC-Tn7 peptide from fibrin DD(E); 0% = median of compound wells per plate;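 active means inhibition above the mean of compounds falling within the control limits plus 3 SD of them, cut at about 14% in these data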
#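 Test system – human fibrin DD(E) · Times – 10 min preincubation, 3 h with tracer, room temperature · Detection – fluorescence polarization of the labelled Tn7 tracer · Measure – percent inhibition normalized to high-control wells · Benchmarks – high control wells with 10 µM unlabelled Aha-Tn7 peptide (full inhibition) · Repeats – singlicate testing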
# SKN-1 inh: blocks SKN-1 activity in C. elegans; C. elegans VP596 Pgst-4::GFP/RFP ratio, acrylamide-induced, 24 h; inhibition, % at 21.8 µM; 360,000 tested, 0.49% active;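 active means interference check ratio from 0.5 to 1.5 plus GFP to RFP signal ratio inhibition reaching or exceeding a fixed threshold, cut at about 30% in these data, passing the limit was not always enough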
# Tn6 DDE FP: inhibitors of Tn6 peptide binding to human fibrin DD(E); Fibrin DD(E) TRITC-Tn6 fluorescence polarization displacement; P02675; 370,000 tested, 0.21% active; inhibition, % at 8.3 µM;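 active means inhibition above a per-campaign cutoff: mean of compounds within control limits plus 3 SD, cut at about 15% in these data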
# Neddylation inh: inhibitors of human cullin neddylation; 360,000 tested, 0.58% active; TR-FRET cullin neddylation, biochemical; calls only at 25 µM; P61081+Q13564; in the data active means inhibition above about 36%
# Target sequence (P61081 whole entry, looked up): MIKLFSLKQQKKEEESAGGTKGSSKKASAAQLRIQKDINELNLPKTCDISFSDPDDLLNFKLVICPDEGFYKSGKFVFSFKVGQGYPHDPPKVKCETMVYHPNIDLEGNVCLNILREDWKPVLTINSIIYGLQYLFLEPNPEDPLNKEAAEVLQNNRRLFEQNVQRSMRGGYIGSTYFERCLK
# Target sequence (Q13564 whole entry, looked up): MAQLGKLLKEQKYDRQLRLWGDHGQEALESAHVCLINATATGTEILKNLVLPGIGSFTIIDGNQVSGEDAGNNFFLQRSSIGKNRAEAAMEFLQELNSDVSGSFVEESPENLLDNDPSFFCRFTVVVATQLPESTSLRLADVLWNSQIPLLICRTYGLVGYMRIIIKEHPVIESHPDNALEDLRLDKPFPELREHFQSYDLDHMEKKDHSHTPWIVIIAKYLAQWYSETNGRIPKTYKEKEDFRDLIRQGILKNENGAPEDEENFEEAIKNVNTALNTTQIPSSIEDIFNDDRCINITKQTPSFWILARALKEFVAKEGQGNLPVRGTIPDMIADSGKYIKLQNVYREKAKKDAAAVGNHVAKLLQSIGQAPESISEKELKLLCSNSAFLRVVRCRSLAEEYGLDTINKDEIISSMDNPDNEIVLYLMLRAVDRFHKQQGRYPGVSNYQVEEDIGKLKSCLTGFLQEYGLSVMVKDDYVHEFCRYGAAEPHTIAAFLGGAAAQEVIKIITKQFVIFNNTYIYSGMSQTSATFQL
# KLK7 zymogen act: proKLK7 (human) activation, primary screen | P49862 | purified proKLK7, EDANS-DABCYL substrate fluorescence; 100% is mature enzyme control, 0% vehicle | activation, % at 7 µM | 370,000 tested, 0.9% active;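 active means activation above the mean of all tested compounds plus 3 SD, computed per campaign excluding outliers beyond control limits, cut at about 13% in these data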
# MT1-MMP act inh: MT1-MMP (human) activation inhibition | HT1080 RFP-PRO-GFP cells, GFP/RFP ratio fluorescence, overnight; percent of plate control window, DMSO zero | GFP/RFP ratio change, % at 20 µM | 360,000 tested, 0.061% active | AID 651647;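 active means GFP/RFP ratio change of at least 30% with cell ATP level not reduced by more than half and red fluorescence within 50% of control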
#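 Assay system: HT1080 RFP-PRO-GFP cells | Dosing: 20 µM single dose, 1% DMSO | Incubation: Cells overnight before dosing, compound overnight, 37 °C, 5% CO2 | Evaluation: GFP/RFP fluorescence ratio | Control set: DMSO-only wells and HT1080 RFP-L50D-GFP cell wells as references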
# proKLK7 act conf: confirmation of human kallikrein-7 zymogen activators; shares compounds with KLK7 zymogen act; activation, % at 7 µM; 3,200 tested, 68% active; AID 686949; purified proKLK7, EDANS-DABCYL substrate fluorescence; scaled: vehicle 0, mature enzyme 100;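 active means activation, as change over the incubation, above the mean of all tested compounds plus 3 SD, cut at about 13% in these data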
# EDANS interfere: optically interferes with EDANS-DABCYL signal, flagging KLK7 hits. activation, % at 7 µM. EDANS-DABCYL substrate fluorescence interference, no enzyme, 4 h; solvent 0%, active enzyme control 100%. shares compounds with KLK7 zymogen act. 3,200 tested, 80% active. AID 686952;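 active means activation above the all-compound mean plus 3 SD, ignoring values outside control-based bounds, cut at about 4.8% in these data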;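 further: value is the 4 h activation minus the activation read at time zero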
# A number is an active result; n = inactive; x = no result given.
SMILES,DDE Tn7 FP inh,SKN-1 inh,Tn6 DDE FP,Neddylation inh,KLK7 zymogen act,MT1-MMP act inh,proKLK7 act conf,EDANS interfere
Nc1ccn([C@@H]2O[C@H](C(=O)NCCCN3CCCC3=O)[C@@H](O)[C@H]2O)c(=O)n1,n,n,n,n,n,n,x,x
Cn1c(CNC(=O)C2CCCCC2)cc2cc(Cl)ccc21,n,n,n,n,n,n,x,x
Cc1ccc(N2C(=O)c3ccccc3C(C)(C)C2=O)cc1,n,n,n,n,n,n,x,x
COc1cc(Cl)c(S(=O)(=O)N2CC(C)OC(C)C2)cc1Cl (stereo not drawn),n,n,n,n,n,n,x,x
COc1ccc(NC(=O)CNC(=O)c2cccs2)cc1Cl,n,n,n,n,n,n,x,x
O=C(O)CN1C(=O)COc2ccc(S(=O)(=O)N3CCCCCC3)cc21,n,n,n,n,n,n,x,x
CCOc1ccc(OCC)c(S(=O)(=O)N2CCCCC2)c1,n,n,n,n,n,n,x,x
COC(=O)C1=C(C)N(CCCC(=O)O)C(=O)NC1c1cc2c(cc1[N+](=O)[O-])OCO2 (stereo not drawn),n,n,n,n,13.2,n,13.1,14.2
CCOC(=O)N1CCN(Cc2nc3cc([N+](=O)[O-])ccc3n2CC)CC1,n,n,n,n,n,n,x,x
O=c1oc2cc(O)ccc2c2c1CCCC2,n,n,n,x,58,n,60,70
CCOC(=O)c1cc(-c2cccs2)nc2onc(C)c12,n,n,n,x,18.2,n,n,n
CCNc1nc(Cl)nc(NCc2ccccc2)n1,n,n,n,n,n,n,x,x
COc1ccc(C(=O)c2no[n+]([O-])c2C(=O)c2ccc(OC)cc2)cc1,n,n,n,n,n,n,x,x
Cc1ccc(COn2c(-c3ccc(Cl)cc3)nc3ccc([N+](=O)[O-])cc32)cc1,n,n,n,n,n,n,x,x
CC[C@]12c3[nH]c4cc(-c5ccco5)ccc4c3CCN1C(=O)[C@@H](CC(=O)NCc1ccco1)C[C@@H]2C(=O)N1CCN(C(=O)C2CC2)CC1,n,n,n,x,100.0,n,66.5,93.1
CCc1ccc(/C=C2\Oc3c(ccc(O)c3CN3CCN(CCO)CC3)C2=O)cc1,n,n,n,n,28.4,n,n,6.5
COC(CNC(=O)c1coc2nc3ccccc3nc12)OC,n,n,n,n,46.6,n,282.0,269.1
COc1cccc(N=Nc2c(=O)[nH]n3c(C)cc(C)nc23)c1,n,n,n,n,n,n,x,x
COc1ccccc1C(CNC(=O)c1ccc(NS(=O)(=O)c2ccc(F)c(C)c2)cc1)N1CCCC1 (stereo not drawn),n,n,n,n,n,n,x,x
CC1(c2ccccn2)Nc2ccccc2-c2nc3ccccc3n21 (stereo not drawn),n,n,n,x,56.4,n,n,n
CC(C)c1cc(C(=O)N2CCCC(Nc3ccc(F)c(F)c3)C2)nc(N)n1 (stereo not drawn),n,n,n,n,n,n,x,x
CN1CCN(S(=O)(=O)c2ccc3c4c(cccc24)C(=O)N3)CC1,n,n,n,x,66.3,n,40.9,49.0
CCCc1nnc(NC(=O)CCC(=O)NCc2ccccc2OC)s1,n,n,n,n,n,n,x,x
[O-]/[N+](=C/c1ccco1)c1ccccc1,n,n,n,n,n,n,x,x
CN1CCN(CCC(=O)Nc2ccc(OCc3ccccc3)cc2)CC1,n,n,n,n,n,n,x,x
SMILES,DDE Tn7 FP inh,SKN-1 inh,Tn6 DDE FP,Neddylation inh,KLK7 zymogen act,MT1-MMP act inh,proKLK7 act conf,EDANS interfere
O=C(NCCN1CCOCC1)c1ccc2c(c1)N(Cc1ccccc1)CCS2,n,n,n,x,21,n,n,n
CCN(CC)S(=O)(=O)c1cccc2cccnc12,n,n,n,n,n,n,x,x
COc1ccc(CNC(=S)NNC(=O)c2cc3ccccc3o2)cc1,n,n,n,n,17.4,n,20.9,21.2
O=C1CC(O)(C(F)F)Oc2ccc3ccccc3c21 (stereo not drawn),n,n,n,x,47,n,n,n
COc1ccc2cc(C(=O)C3CCCN(Cc4ccccn4)C3)ccc2c1 (stereo not drawn),n,n,n,x,38.8,n,n,n
N=c1c(C(=O)NCC2CCCO2)cc2c(=O)n3ccccc3nc2n1Cc1ccco1 (stereo not drawn),n,n,n,x,15,n,41,38
CC(=O)c1ccc(-c2ccc(C(=O)NCC(c3ccco3)N(C)C)o2)cc1 (stereo not drawn),n,n,n,x,19.2,n,n,11.5
CC(C)C(=O)N(Nc1nc2ccccc2s1)C(=O)C(C)C,n,n,n,n,n,n,x,x
COc1ccc(-c2cc3ccc(O)cc3oc2=O)cc1OC,n,n,n,n,42.2,n,70.6,70.7
CCCCC1(C)Nc2ccccc2-c2nc3ccccc3n21 (stereo not drawn),n,n,n,x,62.5,n,n,n
C[C@H](CO)N1C[C@H](C)[C@@H](CN(C)Cc2ccc(-c3ccccc3)cc2)Oc2c(NC(=O)Nc3ccc(C(F)(F)F)cc3)cccc2C1=O,n,n,n,n,n,n,x,x
CCCCCOc1ccc(C(=O)CCC(=O)NNC(=O)c2ccncc2)cc1,n,n,n,n,n,n,x,x
CN(c1ccc(C(=O)O)cc1)S(=O)(=O)c1ccc(Cl)cc1,n,n,n,n,n,n,x,x
CS(=O)(=O)Nc1ccc(C2=NN(C(=O)CCCC(=O)O)C(c3cccs3)C2)cc1 (stereo not drawn),n,n,n,x,26,n,48,74
O=C(COC(=O)c1cc(-c2ccco2)nc2ccccc12)NCc1ccccc1,n,n,n,n,21.5,n,51.5,54.9
O=C(CN1CCCC1)Nc1ccc(-c2nc3cc(NC(=O)CN4CCCC4)ccc3o2)cc1,n,n,n,x,58.2,n,n,n
CCCCN(C)CCNC(=O)c1cc2c(-c3cccc(OC)c3)nn(C)c2s1,n,n,n,x,13.0,n,n,15.2
